# Measured values from ChEMBL document CHEMBL1135117, “Identification of potent and selective oxytocin antagonists. Part 2: further investigation of benzofuran derivatives” (Bioorg Med Chem Lett, 2002).
# What was measured:
# [1] = Compound was tested for plasma clearance in rat; format: ADME, organism-based
# [2] = target: Albumin (Homo sapiens, UniProt P02768); assay: Compound was tested for Serum albumin binding
# [3] = Tested for the pharmacokinetic parameter in rat and expressed as area under curve; format: ADME, organism-based; design: concentration or dose not given beside the values; conditions: in vivo
# [4] = target: T1, Oxytocin receptor (Homo sapiens, UniProt P30559); assay: Displacement of 3[H]oxytocin from human oxytocin receptor
# T1 sequence (P30559 whole entry): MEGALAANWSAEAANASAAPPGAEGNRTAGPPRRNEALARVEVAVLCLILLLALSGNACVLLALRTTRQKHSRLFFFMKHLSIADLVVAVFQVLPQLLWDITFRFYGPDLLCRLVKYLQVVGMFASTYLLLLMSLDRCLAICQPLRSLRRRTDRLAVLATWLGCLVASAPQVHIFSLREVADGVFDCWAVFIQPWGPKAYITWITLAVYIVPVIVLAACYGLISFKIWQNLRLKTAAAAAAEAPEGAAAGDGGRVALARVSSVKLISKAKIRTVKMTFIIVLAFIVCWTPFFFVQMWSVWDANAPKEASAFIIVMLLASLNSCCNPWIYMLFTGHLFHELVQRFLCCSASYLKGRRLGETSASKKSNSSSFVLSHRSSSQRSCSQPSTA
# [5] = Compound was tested for its half life in rat; format: ADME, organism-based; conditions: in vivo
# [6] = target: T2, Oxytocin receptor (Homo sapiens) (UniProt P30559); assay: Tested for ratio of displacement of 3H oxytocin from human OT in presence and absence of 50 mg/mL human serum albumin
# T2 sequence (whole entry): T1 sequence (P30559 whole entry)
# Outline: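 Displacement of [3H]oxytocin from human OT receptor, with IC50 measured with and without 50 mg/mL human serum albumin. The radioligand was made up in buffer containing 100 mg/mL HSA, a pre-dilution level. The value is the ratio of the IC50 with HSA to the IC50 without HSA.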
# [7] = Bioavailability in rat; format: ADME, organism-based; conditions: in vivo
# [8] = Compound was tested for its half life in dog; format: ADME, organism-based, Canis lupus familiaris; conditions: in vivo
# [9] = Compound was tested for plasma clearance in dog; format: ADME, organism-based, Canis lupus familiaris
# [10] = target: Vasopressin V1a receptor (Homo sapiens, UniProt P37288); assay: Compound was tested for its ability to displace vasopressin from human Vasopressin V1a receptor
# [11] = Bioavailability in dog; format: ADME, organism-based, Canis lupus familiaris; conditions: in vivo
# [12] = target: T3, Oxytocin receptor (Rattus norvegicus, UniProt P70536); assay: Compound was tested for displacement of 3[H] oxytocin from rat OT receptor (in vitro)
# T3 sequence (P70536 whole entry): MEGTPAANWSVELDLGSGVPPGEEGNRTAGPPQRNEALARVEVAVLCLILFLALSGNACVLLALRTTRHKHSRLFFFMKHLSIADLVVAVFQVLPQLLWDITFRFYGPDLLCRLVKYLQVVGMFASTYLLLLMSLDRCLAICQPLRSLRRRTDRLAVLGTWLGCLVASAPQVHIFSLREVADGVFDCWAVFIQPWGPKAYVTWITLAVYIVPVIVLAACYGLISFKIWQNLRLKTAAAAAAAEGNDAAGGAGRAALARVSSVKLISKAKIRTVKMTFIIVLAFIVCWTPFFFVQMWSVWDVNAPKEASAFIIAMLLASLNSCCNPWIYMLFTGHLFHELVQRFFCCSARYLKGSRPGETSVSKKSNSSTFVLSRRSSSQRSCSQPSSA
# Outline: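 Myometrium from rats that littered within 2 h, homogenised in sucrose buffer; membrane fraction pelleted at 48,000g, 4 °C. Filtration binding with [3H]oxytocin at 1 nM in 50 mM HEPES, 10 mM MgCl2, pH 7.4, plus competing ligand. Incubation 1 h at room temperature, then GF/C filtration, ice-cold buffer washes, scintillation counting of bound label.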
# [13] = species: Rattus norvegicus; assay: Serum concentration for 50% inhibition of uterine contractility response to oxytocin in rat; format: functional, organism-based
# Outline: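 Adult female AHA rats pre-treated 18 h with diethylstilboestrol (250 µg/kg ip, corn oil), anaesthetised with pentobarbitone (60 mg/kg ip); uterine tension ~2 g. OT 0.3 µg/kg iv given 3–180 min after a single iv bolus of antagonist (DMSO/PEG200/water 20:50:30). Response = 10-min area under the contraction–time curve. Plasma drug measured by mass spectrometry in serial blood samples.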
# [14] = Tested for lipophilicity; format: physicochemical; conditions: octanol/water
# [15] = Clearance in rat; format: ADME, organism-based; conditions: in vivo
# [16] = Compound was tested for lipophilicity; format: physicochemical; conditions: octanol/water
# [17] = Tested for plasma clearance in dog; format: ADME, organism-based, Canis lupus familiaris
# [18] = Compound was tested for half life in dog; format: ADME, organism-based, Canis lupus familiaris; conditions: in vivo
# [19] = Compound was tested for its lipophilicity; format: physicochemical; conditions: octanol/water
# Vasopressin V1a receptor, sequence (P37288 whole entry): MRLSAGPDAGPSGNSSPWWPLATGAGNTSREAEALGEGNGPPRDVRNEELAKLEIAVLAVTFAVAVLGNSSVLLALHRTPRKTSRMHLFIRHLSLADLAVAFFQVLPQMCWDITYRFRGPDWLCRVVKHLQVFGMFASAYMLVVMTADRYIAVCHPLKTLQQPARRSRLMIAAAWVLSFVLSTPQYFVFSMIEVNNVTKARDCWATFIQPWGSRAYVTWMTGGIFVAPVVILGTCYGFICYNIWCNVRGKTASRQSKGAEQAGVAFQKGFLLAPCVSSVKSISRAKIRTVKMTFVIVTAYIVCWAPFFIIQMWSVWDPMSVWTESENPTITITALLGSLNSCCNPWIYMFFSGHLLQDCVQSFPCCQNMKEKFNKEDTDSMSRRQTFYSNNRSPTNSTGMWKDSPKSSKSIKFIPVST
# Albumin, sequence (P02768 whole entry): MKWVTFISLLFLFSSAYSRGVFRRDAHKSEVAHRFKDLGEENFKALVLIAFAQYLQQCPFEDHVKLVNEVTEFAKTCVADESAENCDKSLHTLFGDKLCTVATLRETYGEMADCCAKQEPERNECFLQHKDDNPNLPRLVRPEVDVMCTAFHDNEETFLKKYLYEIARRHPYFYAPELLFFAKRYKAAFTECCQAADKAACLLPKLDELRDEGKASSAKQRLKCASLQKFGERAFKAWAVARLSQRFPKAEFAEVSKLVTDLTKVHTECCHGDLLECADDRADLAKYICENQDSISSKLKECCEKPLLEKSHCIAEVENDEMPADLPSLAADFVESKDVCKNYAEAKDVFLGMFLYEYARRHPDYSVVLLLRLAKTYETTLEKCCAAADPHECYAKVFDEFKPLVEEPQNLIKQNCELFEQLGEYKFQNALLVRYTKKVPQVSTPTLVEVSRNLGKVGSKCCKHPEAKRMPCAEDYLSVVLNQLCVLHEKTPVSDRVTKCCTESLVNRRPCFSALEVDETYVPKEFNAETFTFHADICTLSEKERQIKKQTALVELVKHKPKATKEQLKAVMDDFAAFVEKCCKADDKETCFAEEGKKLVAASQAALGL
SMILES,clearance [1],Binding [2],Ki [4],half-life [5],bioavailability [7],half-life [8],other results
O=C(c1ccc2oc(-c3cncc(Cn4cc(C(F)(F)F)ccc4=O)c3)cc2c1)N1CCC(N2C(=O)OCc3ccccc32)CC1,7 mL/min/kg,96%,63.1 nM,1.4 h,41%,–,AUC [3]: 5400 ng·h/mL; HSA shift [6]: 17
O=C(Cn1cnc(C(F)(F)F)cc1=O)NCc1cc2cc(C(=O)N3CCC(N4C(=O)OCc5ccccc54)CC3)ccc2o1,20 mL/min/kg,–,3.98 nM,0.8 h,14%,1.6 h,clearance [9]: 6 mL/min/kg; Ki [10]: 3980 nM; bioavailability [11]: 34%
O=C(Cn1ccc(N2CCOCC2)nc1=O)NCc1cc2cc(C(=O)N3CCC(N4C(=O)OCc5ccccc54)CC3)ccc2o1,17 mL/min/kg,–,0.501 nM,0.8 h,< 1%,1.2 h,clearance [9]: 11 mL/min/kg; bioavailability [11]: 2%
COc1cccn(CC(=O)NCc2cc3cc(C(=O)N4CCC(N5C(=O)OCc6ccccc65)CC4)ccc3o2)c1=O,22 mL/min/kg,–,2.51 nM,1.2 h,3%,1.1 h,clearance [9]: 19 mL/min/kg; Ki [10]: 1580 nM; bioavailability [11]: 68%
O=C(Cn1cc(C(F)(F)F)ccc1=O)NCc1cc2cc(C(=O)N3CCC(N4C(=O)OCc5cccc(F)c54)CC3)ccc2o1,11 mL/min/kg,–,7.94 nM,1.2 h,67%,–,–
O=C(Cn1cc(C(F)(F)F)ccc1=O)NCc1cc2cc(C(=O)N3CCC(N4C(=O)OCc5ccc(F)cc54)CC3)ccc2o1,–,–,6.31 nM,–,–,–,–
O=C(c1ccc2oc(-c3cccc(Cn4cc(C(F)(F)F)ccc4=O)c3)cc2c1)N1CCC(N2C(=O)OCc3ccccc32)CC1,7 mL/min/kg,98%,794 nM,2.2 h,> 45%,–,AUC [3]: 5700 ng·h/mL
O=C(Cn1cc(C(F)(F)F)ccc1=O)NCc1cc2cc(C(=O)N3CCC(N4C(=O)OCc5ccccc54)CC3)cnc2o1,26 mL/min/kg,86.2%,3.16 nM,0.6 h,2%,–,IC50 [12]: 744 nM; HSA shift [6]: 19; IC50 [13]: 20 nM; logD [14]: 1.85
O=C(c1ccc2oc(-c3cc(Cn4cc(C(F)(F)F)ccc4=O)ccn3)cc2c1)N1CCC(N2C(=O)OCc3ccccc32)CC1,–,96%,> 3160 nM,–,–,–,–
O=C(c1ccc2oc(-c3cccc(Cn4cc(C(F)(F)F)ccc4=O)n3)cc2c1)N1CCC(N2C(=O)OCc3ccccc32)CC1,12 mL/min/kg,98%,10 nM,1.2 h,22%,–,AUC [3]: 1500 ng·h/mL; HSA shift [6]: 87
O=C(Cn1cc(C(F)(F)F)ccc1=O)NCc1nc2cc(C(=O)N3CCC(N4C(=O)OCc5ccccc54)CC3)ccc2s1,–,–,79.4 nM,–,–,–,–
O=C(Cn1ccc(-c2ccccc2)nc1=O)NCc1cc2cc(C(=O)N3CCC(N4C(=O)OCc5ccccc54)CC3)ccc2o1,–,–,1 nM,–,–,1.3 h,clearance [9]: 9 mL/min/kg
Cn1ncc2c(=O)n(CC(=O)NCc3cc4cc(C(=O)N5CCC(N6C(=O)OCc7ccccc76)CC5)ccc4o3)cnc21,–,–,1.26 nM,–,–,1 h,clearance [9]: 11 mL/min/kg; bioavailability [11]: 36%
O=C(Cn1cc(C(F)(F)F)ccc1=O)NCc1cc2cc(C(=O)N3CCC(N4C(=O)OCc5c(F)cccc54)CC3)ccc2o1,–,–,100 nM,–,–,–,–
O=C(c1ccc2oc(CN3CCC(n4cc(C(F)(F)F)ccc4=O)CC3)cc2c1)N1CCC(N2C(=O)OCc3ccccc32)CC1,–,93%,794 nM,1.7 h,79%,–,clearance [15]: 6 mL/min/kg; AUC [3]: 12000 ng·h/mL; HSA shift [6]: 4
O=C(Cn1cc(C(F)(F)F)ccc1=O)NCc1cc2cc(C(=O)N3CCC(N4C(=O)OCc5ccccc54)CC3)ccc2o1,10 mL/min/kg,96.2%,2 nM,1 h,16%,1.5 h,IC50 [12]: 3040 nM; logD [16]: 2.16; clearance [17]: 8 mL/min/kg; Ki [10]: 1260 nM; HSA shift [6]: 46; IC50 [13]: 20 nM; bioavailability [11]: 51%
O=C(Cn1cc(C(F)(F)F)ccc1=O)NCc1cc2cc(C(=O)N3CCC(N4C(=O)OCc5ccccc54)CC3)c(F)cc2o1,21 mL/min/kg,–,7.94 nM,1.3 h,15%,–,–
O=C(Cn1cc(C(F)(F)F)ccc1=O)NCc1cc2cc(C(=O)N3CCC(N4C(=O)OCc5ccc(Cl)cc54)CC3)ccc2o1,21 mL/min/kg,–,3.16 nM,1 h,35%,–,–
O=C(Cn1cc(C(F)(F)F)ccc1=O)NCc1cc2cc(C(=O)N3CCC(N4C(=O)CCc5ccccc54)CC3)ccc2o1,13 mL/min/kg,–,25.1 nM,1.1 h,44%,–,–
O=C(c1ccc2oc(CN3CCCC[C@H]3Cn3cc(C(F)(F)F)ccc3=O)cc2c1)N1CCC(N2C(=O)OCc3ccccc32)CC1,–,98%,10 nM,–,–,–,HSA shift [6]: 90
Cn1c(CNC(=O)Cn2cc(C(F)(F)F)ccc2=O)cc2ccc(C(=O)N3CCC(N4C(=O)OCc5ccccc54)CC3)cc21,–,–,50.1 nM,–,–,–,–
CCOc1ccn(CC(=O)NCc2cc3cc(C(=O)N4CCC(N5C(=O)OCc6ccccc65)CC4)ccc3o2)c(=O)n1,35 mL/min/kg,–,2 nM,0.8 h,2%,–,half-life [18]: 1.9 h; clearance [17]: 12 mL/min/kg; Ki [10]: 1580 nM; bioavailability [11]: 43%
O=C(c1ccc2oc(CN3CCC[C@@H](n4cc(C(F)(F)F)ccc4=O)C3)cc2c1)N1CCC(N2C(=O)OCc3ccccc32)CC1,28 mL/min/kg,96%,25.1 nM,0.6 h,–,–,AUC [3]: 150 ng·h/mL; HSA shift [6]: 222; bioavailability [11]: 2%
COc1cc(OC2CCN(C(C)=O)CC2)ccc1C(=O)N1CCC(N2C(=O)OCc3ccccc32)CC1,51 mL/min/kg,83.7%,6.31 nM,1.1 h,55%,1.1 h,clearance [9]: 13 mL/min/kg; Ki [10]: > 2000 nM; logD [19]: 1.66; IC50 [13]: 25 nM; bioavailability [11]: 29%
O=C(Cn1cc(C(F)(F)F)ccc1=O)NCc1cc2cc(C(=O)N3CCC(N4C(=O)OCc5cc(F)ccc54)CC3)ccc2o1,17 mL/min/kg,–,6.31 nM,0.9 h,18%,–,–
O=C(Cn1cc(C(F)(F)F)ccc1=O)NCc1cc2ccc(C(=O)N3CCC(N4C(=O)OCc5ccccc54)CC3)cc2o1,–,–,100 nM,–,–,–,–
O=C(Cn1cc(C(F)(F)F)ccc1=O)NCc1nc2ccc(C(=O)N3CCC(N4C(=O)OCc5ccccc54)CC3)cc2s1,–,–,10 nM,–,–,–,–
O=C(Cn1ccccc1=O)NCc1cc2cc(C(=O)N3CCC(N4C(=O)OCc5ccccc54)CC3)ccc2o1,–,–,6.31 nM,–,–,0.5 h,clearance [9]: 34 mL/min/kg
O=C(Cn1ccc2ccccc2c1=O)NCc1cc2cc(C(=O)N3CCC(N4C(=O)OCc5ccccc54)CC3)ccc2o1,10 mL/min/kg,–,6.31 nM,0.8 h,17%,1.1 h,clearance [9]: 6 mL/min/kg
